Source: ChEMBL document CHEMBL2203193, “Synthesis of novel mono and bis-indole conduritol derivatives and their α/β-glycosidase inhibitory effects” (Bioorg Med Chem Lett, 2012)

How the values were obtained:
[1] = Inhibition of Bacillus stearothermophilus alpha-glucosidase using 4-nitrophenyl alpha-D-glucopyranoside as substrate after 30 mins by spectrophotometric analysis; parameters: species or system Geobacillus stearothermophilus
Outline: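 Inhibitor in phosphate buffer pH 6.8 with 1 mM 4-nitrophenyl α-D-glucopyranoside was preincubated 5 min at 37 °C. Then 0.075 unit enzyme was added and the mix held 30 min at 37 °C. Stopped with 100 mM Na₂CO₃; liberated p-nitrophenol read at 400 nm. Inhibitor levels were 1, 3, 10, 15 and 25, each in triplicate. IC50 came from an activity% vs log[inhibitor] plot, with no-inhibitor control taken as 100%.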

[2] = Inhibition of almond beta-glucosidase using 4-nitrophenyl beta-D-glucopyranoside as substrate after 30 mins by spectrophotometric analysis; parameters: species or system Prunus dulcis
Outline: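 Reaction held 1 mM 4-nitrophenyl β-D-glucopyranoside in phosphate buffer pH 6.8 with inhibitor, preincubated at 37 °C for 5 min. Enzyme (EC 3.2.1.21, 0.075 unit) was then added, followed by 30 min at 37 °C. Na₂CO₃ (100 mM) stop, then absorbance at 400 nm. Inhibitor at 10, 20, 30, 50, 70, 80, 90 and 100, triplicates. Control without inhibitor set to 100%; IC50 from activity% vs log[inhibitor].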

| Compound | IC50 [1] | IC50 [2] |
| --- | --- | --- |
| CC(=O)O[C@H]1[C@H](OC(C)=O)[C@@H](n2ccc3ccccc32)C=C[C@@H]1n1ccc2ccccc21 | 19.3 µM | 52.8 µM |
| C[C@H]1O[C@H](O[C@H]2[C@H](O)[C@@H](O)[C@@H](O[C@H]3[C@H](O)[C@@H](O)C(O)O[C@@H]3CO)O[C@@H]2CO)[C@H](O)[C@@H](O)[C@@H]1N[C@H]1C=C(CO)[C@@H](O)[C@H](O)[C@H]1O (stereo not given in full) [ACARBOSE] | 9.24 µM | 103 µM |
| CC(=O)O[C@@H]1[C@@H](O)[C@H](OC(C)=O)C=C[C@H]1n1ccc2ccccc21 | 11.6 µM | 23.1 µM |
| O[C@H]1[C@H](O)[C@@H](N2CCc3ccccc32)C=C[C@@H]1N1CCc2ccccc21 | 18.1 µM | 67.7 µM |
| CC(=O)O[C@@H]1[C@@H](O)[C@H](OC(C)=O)C=C[C@H]1N1CCc2ccccc21 | 12.4 µM | 24.3 µM |
